According to ChEMBL document CHEMBL1135527, “Synthesis and evaluation of 2'-substituted 4-(4'-carboxy- or 4'-carboxymethylbenzylidene)-N-acylpiperidines: highly potent and in vivo active steroid 5alpha-reductase type 2 inhibitors” (J Med Chem, 2002):

Experiments:
[1] = target: T1, 3-oxo-5-alpha-steroid 4-dehydrogenase 2 (Homo sapiens, UniProt P31213); test: Inhibition of Steroid 5-alpha-reductase type 2 from human benign prostatic hyperplasia (BPH) tissue
T1 sequence (P31213 whole entry): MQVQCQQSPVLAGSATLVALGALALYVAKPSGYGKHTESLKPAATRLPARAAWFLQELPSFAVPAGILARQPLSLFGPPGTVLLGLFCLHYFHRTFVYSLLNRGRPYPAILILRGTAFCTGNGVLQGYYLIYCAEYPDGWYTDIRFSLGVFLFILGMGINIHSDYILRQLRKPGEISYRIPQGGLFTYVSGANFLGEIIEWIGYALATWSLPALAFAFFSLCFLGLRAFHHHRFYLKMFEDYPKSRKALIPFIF
Method in brief: (§1)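 Human BPH prostate 105000g pellet (nuclei, mitochondria, microsomes) prepared in citrate buffer pH 5.5. Incubation of about 125 μg protein for 30 min at 37 °C in 40 mM citrate pH 5.5 with 100 μM NADPH, 0.21 μM [1,2-³H]testosterone and 2% DMSO. Reaction stopped with NaOH, steroids extracted with ether, T/DHT separated by radio-HPLC. Single 10 μM test or IC50; duplicates.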

[2] = target: T2, 3-oxo-5-alpha-steroid 4-dehydrogenase 2 (Rattus norvegicus, UniProt P31214); test: (§2) Inhibition of Steroid 5-alpha-reductase type 2 of rat ventral prostate (RVP); assay type: tissue-based, Prostate gland
T2 sequence (P31214 whole entry): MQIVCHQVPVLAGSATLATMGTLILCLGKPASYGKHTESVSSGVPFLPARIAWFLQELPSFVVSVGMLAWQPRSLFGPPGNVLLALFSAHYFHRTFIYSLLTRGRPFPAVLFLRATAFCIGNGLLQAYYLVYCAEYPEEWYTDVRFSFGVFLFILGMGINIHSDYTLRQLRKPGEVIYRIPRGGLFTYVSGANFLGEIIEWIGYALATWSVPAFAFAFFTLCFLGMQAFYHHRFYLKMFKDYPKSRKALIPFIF
Method in brief: (§3)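 Type 2 source: rat ventral prostate homogenized in citrate buffer pH 5.5, 105000g pellet. About 250 μg protein incubated 30 min at 37 °C in 40 mM citrate pH 5.5 with 200 μM NADPH, 0.21 μM [1,2-³H]testosterone and 2% DMSO. NaOH stop, ether extraction, radio-HPLC of T/DHT. Result given as % inhibition at 10 μM or IC50, run in duplicate.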

[3] = target: T3, 3-oxo-5-alpha-steroid 4-dehydrogenase 1 (Homo sapiens) (UniProt P18405); test: Inhibition of Steroid 5-alpha-reductase type I of human DU 145 prostatic tumor cell line, at 10 uM
T3 sequence (whole entry): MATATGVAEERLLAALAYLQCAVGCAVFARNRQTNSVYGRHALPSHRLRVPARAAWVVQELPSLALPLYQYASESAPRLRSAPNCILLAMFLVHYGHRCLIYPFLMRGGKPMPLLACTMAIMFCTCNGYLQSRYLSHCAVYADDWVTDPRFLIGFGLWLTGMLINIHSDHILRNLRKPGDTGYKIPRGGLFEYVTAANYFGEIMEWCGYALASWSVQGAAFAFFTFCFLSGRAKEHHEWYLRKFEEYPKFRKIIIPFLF
Method in brief: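 Intact DU145 cells (type 1 source) seeded at 180 000/well and left to adhere overnight. Compound added in DMSO to complete medium, then 6 h at 37 °C in 5% CO2 with [³H]androstenedione, 5 nM. Medium extracted twice with ether, steroids separated by radio-HPLC. Product formed expressed as % of triplicate no-inhibitor controls; screened at 10 μM.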

[4] = target: T4, 3-oxo-5-alpha-steroid 4-dehydrogenase 2 (Homo sapiens) (UniProt P31213); test: Percent of inhibition against Steroid 5-alpha-reductase type 2 of human uM; conditions: concentration not given here; method in brief: as §1
T4 sequence (whole entry): T1 sequence (P31213 whole entry)

[5] = target: T5, 3-oxo-5-alpha-steroid 4-dehydrogenase 2 (Rattus norvegicus) (UniProt P31214); test: as §2; design: concentration or dose not given beside the values; conditions: Prostate gland, concentration not given here; method in brief: as §3
T5 sequence (whole entry): T2 sequence (P31214 whole entry)

[6] = target: T6, 3-oxo-5-alpha-steroid 4-dehydrogenase 1 (Rattus norvegicus) (UniProt P24008); test: Inhibition of Steroid 5-alpha-reductase type I of rat ventral prostate (RVP); assay type: tissue-based; design: concentration or dose not given beside the values; conditions: Prostate gland, concentration not given here
T6 sequence (whole entry): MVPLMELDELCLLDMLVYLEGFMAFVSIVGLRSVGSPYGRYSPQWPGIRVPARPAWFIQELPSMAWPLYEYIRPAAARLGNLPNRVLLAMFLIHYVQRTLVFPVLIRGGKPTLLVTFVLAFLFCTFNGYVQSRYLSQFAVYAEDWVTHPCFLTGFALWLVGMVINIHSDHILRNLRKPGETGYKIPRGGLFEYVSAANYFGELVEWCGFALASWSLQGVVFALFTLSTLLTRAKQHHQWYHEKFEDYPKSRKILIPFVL
Method in brief: (§4)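 Rat ventral prostate 105000g pellet made in 20 mM phosphate pH 6.6 with […] and 1 mM DTT at 0–4 °C. About 250 μg protein incubated 30 min at 37 °C in 40 mM phosphate pH 6.6 with 200 μM NADPH, 0.21 μM [1,2-³H]testosterone and 2% DMSO. Ether extraction, radio-HPLC of T and DHT. % inhibition at 10 μM or IC50; duplicates.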

[7] = target: T7, 3-oxo-5-alpha-steroid 4-dehydrogenase 1 (Rattus norvegicus, UniProt P24008); test: Inhibition of Steroid 5-alpha-reductase type I from rat ventral prostate (RVP); assay type: tissue-based, Prostate gland; method in brief: as §4
T7 sequence (P24008 whole entry): T6 sequence (whole entry)

Rattus norvegicus [8] = test: In vivo ventral prostate weights in juvenile castrated rats treated with testosterone propionate (11.3 mg/kg) compound, by oral administration; assay type: functional, Prostate gland
Method in brief: (§5)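 Male rats castrated at 21 days old by scrotal incision under ether anaesthesia; eight groups of eight. One week later, testosterone propionate 1 mg/kg and test agent or vehicle in oil given once daily for 4 days. Testosterone and test agent were given by separate sc injections, or the test agent was given orally. Test doses 11.3–12.2 mg/kg, 10 times equimolar to finasteride 1 mg/kg.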

Rattus norvegicus [9] = test: Mean percentage of inhibition of the T-induced hypertrophic response was calculated according to the equation %inhibition = 100 x (Ct-D)/(Ct-Cc) at a dose 11.3 mg/kg by oral administration; assay type: functional; method in brief: as §5
Rattus norvegicus [10] = test: In vivo ventral prostate weights in juvenile castrated rats treated with testosterone propionate (11.3 mg/kg) compound, by subcutaneous administration; assay type: functional, Prostate gland; method in brief: as §5
Rattus norvegicus [11] = test: Mean percentage of inhibition of the T-induced hypertrophic response was calculated according to the equation %inhibition = 100 x (Ct-D)/(Ct-Cc) at a dose 11.3 mg/kg by subcutaneous administration; assay type: functional; conditions: sc; method in brief: as §5
[12] = target: 3-oxo-5-alpha-steroid 4-dehydrogenase 2 (Homo sapiens, UniProt P31213); test: In vitro inhibitory activity against Steroid 5-alpha-reductase type 2 of human benign prostatic hyperplasia (BPH) tissue; method in brief: as §1
[13] = target: T4, 3-oxo-5-alpha-steroid 4-dehydrogenase 2 (Homo sapiens); test: Percent of inhibition at 10 benign prostatic hyperplasia (BPH) tissue; conditions: concentration not given here; method in brief: as §1
Rattus norvegicus [14] = test: Mean percentage of inhibition of the T-induced hypertrophic response was calculated according to the equation %inhibition = 100 x (Ct-D)/(Ct-Cc) at a dose 11.8 mg/kg by subcutaneous administration; assay type: functional; conditions: sc; method in brief: as §5

SMILES | IC50 [1] | IC50 [2] | inhibition [3] | inhibition [5] | inhibition [6] | IC50 [7] | further results
O=C(O)c1ccc(C=C2CCN(C(=O)C(C3CCCCC3)C3CCCCC3)CC2)cc1 | 60 nM | 80 nM |  |  |  |  | 
O=C(O)c1ccc(OC2CCN(C(=O)N(c3ccccc3)c3ccccc3)CC2)cc1 |  |  | 10% | 50% | 53% |  | inhibition [4]: 68%
O=C(O)c1ccc(C=C2CCN(C(=O)CC(c3ccccc3)c3ccccc3)CC2)cc1 | 1100 nM | 880 nM | 8% |  |  | 1600 nM | 
O=C(O)Cc1ccc(C=C2CCN(C(=O)C(C3CCCCC3)C3CCCCC3)CC2)c(F)c1 [listing 1 of 2 here] |  |  | 4% |  |  |  | 
CCC(=O)O[C@H]1CC[C@H]2[C@@H]3CCC4=CC(=O)CC[C@]4(C)[C@H]3CC[C@]12C.O=C(O)c1ccc(C=C2CCN(C(=O)C(C3CCCCC3)C3CCCCC3)CC2)cc1 |  |  |  |  |  |  | Weight (Rattus norvegicus [8]): 31.6 (mg of prostate) (100g of body weight)-1; inhibition in vivo at 11.3 mg/kg (Rattus norvegicus [9]): 36%; Weight (Rattus norvegicus [10]): 27.9 (mg of prostate) (100g of body weight)-1; inhibition in vivo at 11.3 mg/kg (Rattus norvegicus [11]): 49%
O=C(O)c1cccc(C=C2CCN(C(=O)C(C3CCCCC3)C3CCCCC3)CC2)c1 |  |  |  | 25% | 35% |  | IC50 [12]: 700 nM
COc1cc(C(=O)O)ccc1C=C1CCN(C(=O)C23CC4CC(CC(C4)C2)C3)CC1 | 1200 nM |  | 10% | 51% | 52% |  | 
O=C(O)c1ccc(C=C2CCN(C(=O)N(c3ccccc3)c3ccccc3)CC2)cc1 | 830 nM | 690 nM | 22% |  |  | 540 nM | 
O=C(O)c1ccc(C=C2CCN(C(=O)C34CC5CC(CC(C5)C3)C4)CC2)cc1 | 260 nM | 2500 nM | 44% |  |  | 5600 nM | 
CC(C)(C)OC(=O)N1CCC(Oc2ccc(C(=O)O)cc2)CC1 |  |  | 2% | 12% | 4% |  | inhibition [13]: 7.8%
O=C(O)Cc1ccc(C=C2CCN(C(=O)C(C3CCCCC3)C3CCCCC3)CC2)c(F)c1 [listing 2 of 2 here] | 7 nM | 38 nM |  |  |  | 3200 nM | 
O=C(O)Cc1ccc(C=C2CCN(C(=O)C(C3CCCCC3)C3CCCCC3)CC2)cc1 | 6 nM |  | 6% | 56% | 66% |  | 
CCC(=O)O[C@H]1CC[C@H]2[C@@H]3CCC4=CC(=O)CC[C@]4(C)[C@H]3CC[C@]12C.O=C(O)c1ccc(C=C2CCN(C(=O)C(C3CCCCC3)C3CCCCC3)CC2)c(F)c1 |  |  |  |  |  |  | Weight (Rattus norvegicus [10]): 28.6 (mg of prostate) (100g of body weight)-1; inhibition in vivo at 11.8 mg/kg (Rattus norvegicus [14]): 47%
COc1cc(C(=O)O)ccc1C=C1CCN(C(=O)C(c2ccccc2)c2ccccc2)CC1 | 3500 nM | 940 nM | 8% |  |  | 1900 nM | 
